Data published in paper PMC7350150 (Neoplasia (New York, N.Y.), 2020).
Entries after “also recorded” stand apart in the source; their conditions may differ.

Legend:
[1] = Brain penetration of PARP inhibitors in mice; format: in vivo, male C57 mice; conditions: for Kp: po, AUC1-4h
[2] = tested on: MDA-MB-436 breast cancer xenograft; assay: MDA-MB-436 breast cancer xenograft efficacy; format: in vivo, BALB/c nude mice; conditions: for tumor relapse at day 89: two months after treatment terminated
Procedure, shortened: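 MDA-MB-436 cells at 2.5 × 10⁷ cells/mL in 1:1 PBS/Matrigel, implanted subcutaneously in the right front flank of 6–8-week female BALB/c nude mice. At ~130 mm³, mice stratified into six groups of nine. Oral BID dosing for 28 days: vehicle (0.5% methylcellulose), test compound from 1.6 mg/kg, or a comparator PARP inhibitor at 25 or 50 mg/kg. Tumours followed to day 89.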

[3] = tested on: PARylation in brain tumors, intracranial H209 xenograft; assay: Brain penetration and PD in intracranial H209 xenograft; format: in vivo, mice; conditions: single dose 3 mg/kg p.o., 4 h after treatment
[4] = tested on: intracellular PAR levels in HeLa cells; assay: Inhibition of H2O2-induced PAR synthesis; format: cell-based; conditions: Homo sapiens, 18 h, read-out: IC50 of intracellular PARP activity
P-gp = P-gp (Homo sapiens, UniProt P08183); assay: P-gp efflux activity in MDCKII-MDR1 cell monolayer; format: in vitro ADME; conditions: 1 µM and 10 µM; ER > 2 and decrease to < 50% with inhibitor suggests substrate
[5] = tested on: intracellular PARP activity in H2O2-treated GL261 cells; assay: Inhibition of H2O2-induced PAR synthesis; format: cell-based, murine; conditions: Mus musculus, GL261, read-out: IC50 of intracellular PARP activity
Procedure, shortened: (§1)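 Cells seeded at 5000/well in DMEM with 10% FBS. After 4 h, test compound added as eight serial dilutions (0.02–200 nM final) in 0.1% DMSO for 18 h. DNA damage induced with 200 μM H₂O₂ at 37 °C for 5 min. Cells fixed in ice-cold methanol at −20 °C and stained overnight at 4 °C with anti-PAR mAb, Alexa 488 secondary and DAPI. Nuclear PAR intensity imaged; IC50 taken from residual activity.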

[6] = Brain penetration after intravenous administration, Kpuu; format: in vivo, SD rats; conditions: male, Sprague-Dawley, rat, brain and plasma (unbound), 1 mg/kg
[7] = tested on: GL261 syngeneic intracranial glioma; assay: GL261 syngeneic intracranial glioma model survival; format: in vivo, Mice; conditions: single agent 9 mpk
PK study in dog = format: in vivo
Procedure, shortened: (§2)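 Healthy animals given a single dose. Mouse: 10 mg/kg p.o. or 1 mg/kg i.v. Rat: 5 mg/kg p.o. or 2 mg/kg i.v. Dog: 2 mg/kg p.o. or 1 mg/kg i.v. Plasma deproteinised with acetonitrile containing internal standard and centrifuged at 14,000 rpm for 8 min. Drug measured by LC–MS/MS. Dosing solutions analysed to confirm the actual dose given.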

PK study in rat = format: in vivo
Procedure, shortened: as §2

[8] = QWBA tissue distribution of [14C] pamiparib; format: in vivo, Long-Evans rats; conditions: rats, single oral 5 mg/kg, 24 h post treatment
[9] = tested on: intracellular PARP activity in H2O2-treated SF-295 cells; assay: Inhibition of H2O2-induced PAR synthesis; format: cell-based; conditions: Homo sapiens, SF-295, read-out: IC50 of intracellular PARP activity
Procedure, shortened: as §1

[10] = tested on: PARylation in MDA-MB-436 xenograft tumors; assay: PK/PD in MDA-MB-436 xenograft; format: in vivo, mice; conditions: single dose 5.45, first 12 h
[11] = PK/PD in MDA-MB-436 xenograft; format: in vivo, mice; conditions: BALB/c nude, mouse, tumor, oral, 5.45 mg/kg
[12] = tested on: intracranial H209 xenograft; assay: Intracranial H209 xenograft survival; format: in vivo, BALB/c nude mice; conditions: pamiparib 3 mg/kg BID day 1–21, 29–49; TMZ 50 mg/kg; combination TMZ 50 mg/kg plus pamiparib 0.75 mg/kg BID
PK study in healthy mice = format: in vivo, Mouse
Procedure, shortened: as §2

Human BCRP = Human BCRP (Homo sapiens, UniProt Q9UNQ0); assay: ATP-dependent uptake activity, BCRP substrate test; format: in vitro ADME; conditions: 0.5 μM to 30 μM; uptake ratio ≥ 2-fold is positive
NCI-H2227 = assay: Pamiparib and TMZ combination, anti-proliferation; format: cell-based; conditions: read-out: EC50 of TMZ single agent
[13] = tested on: intracranial H209-TR xenografts; assay: Intracranial H209-TR xenograft survival; format: in vivo, BALB/c nude mice; conditions: same treatment schedule as intracranial H209
NCI-H2286 = assay: Pamiparib and TMZ combination, anti-proliferation; format: cell-based; conditions: Homo sapiens, NCI-H2286, read-out: EC50 of TMZ single agent
DMS153 = assay: Pamiparib and TMZ combination, anti-proliferation; format: cell-based; conditions: Homo sapiens, DMS-153, read-out: EC50 of TMZ single agent
U87-MG = assay: Pamiparib and TMZ combination, anti-proliferation; format: cell-based; conditions: Homo sapiens, U-87 MG, read-out: EC50 of TMZ single agent
NCI-H209 = assay: Pamiparib and TMZ combination, anti-proliferation; format: cell-based; conditions: Homo sapiens, NCI-H209, read-out: EC50 of TMZ single agent
SF-539 = assay: Pamiparib and TMZ combination, anti-proliferation; format: cell-based; conditions: Homo sapiens, SF-539, read-out: EC50 of TMZ single agent
SF-295 = assay: Pamiparib and TMZ combination, anti-proliferation; format: cell-based; conditions: Homo sapiens, SF-295, read-out: EC50 of TMZ single agent
T98G = assay: Pamiparib and TMZ combination, anti-proliferation; format: cell-based; conditions: Homo sapiens, read-out: EC50 of TMZ single agent
U-118MG = assay: Pamiparib and TMZ combination, anti-proliferation; format: cell-based; conditions: Homo sapiens, read-out: EC50 of TMZ single agent
U251 = assay: Pamiparib and TMZ combination, anti-proliferation; format: cell-based; conditions: Homo sapiens, U-251, read-out: EC50 of TMZ single agent
LN-229 = assay: Pamiparib and TMZ combination, anti-proliferation; format: cell-based; conditions: Homo sapiens, LN-229, read-out: EC50 of TMZ single agent
NCI-H1048 = assay: Pamiparib and TMZ combination, anti-proliferation; format: cell-based; conditions: Homo sapiens, NCI-H1048, read-out: EC50 of TMZ single agent
SNB-19 = assay: Pamiparib and TMZ combination, anti-proliferation; format: cell-based; conditions: Homo sapiens, SNB-19, read-out: EC50 of TMZ single agent
NCI-H69 = assay: Pamiparib and TMZ combination, anti-proliferation; format: cell-based; conditions: Homo sapiens, NCI-H69, read-out: EC50 of TMZ single agent
NCI-H1436 = assay: Pamiparib and TMZ combination, anti-proliferation; format: cell-based; conditions: Homo sapiens, NCI-H1436, read-out: EC50 of TMZ single agent
[14] = male, C57, mouse, brain and plasma, Brain/Plasma, single p.o. dose: Pamiparib 10, Talazoparib 3, Olaparib 50, Niraparib 50 mg/kg
[15] = single p.o. dose: Pamiparib 10, Talazoparib 3, Olaparib 50, Niraparib 50 mg/kg
[16] = Rat, 5 mg/kg p.o. or 2 mg/kg i.v.
[17] = mouse, plasma, intravenous, 1 mg/kg

P-gp, sequence (P08183 whole entry): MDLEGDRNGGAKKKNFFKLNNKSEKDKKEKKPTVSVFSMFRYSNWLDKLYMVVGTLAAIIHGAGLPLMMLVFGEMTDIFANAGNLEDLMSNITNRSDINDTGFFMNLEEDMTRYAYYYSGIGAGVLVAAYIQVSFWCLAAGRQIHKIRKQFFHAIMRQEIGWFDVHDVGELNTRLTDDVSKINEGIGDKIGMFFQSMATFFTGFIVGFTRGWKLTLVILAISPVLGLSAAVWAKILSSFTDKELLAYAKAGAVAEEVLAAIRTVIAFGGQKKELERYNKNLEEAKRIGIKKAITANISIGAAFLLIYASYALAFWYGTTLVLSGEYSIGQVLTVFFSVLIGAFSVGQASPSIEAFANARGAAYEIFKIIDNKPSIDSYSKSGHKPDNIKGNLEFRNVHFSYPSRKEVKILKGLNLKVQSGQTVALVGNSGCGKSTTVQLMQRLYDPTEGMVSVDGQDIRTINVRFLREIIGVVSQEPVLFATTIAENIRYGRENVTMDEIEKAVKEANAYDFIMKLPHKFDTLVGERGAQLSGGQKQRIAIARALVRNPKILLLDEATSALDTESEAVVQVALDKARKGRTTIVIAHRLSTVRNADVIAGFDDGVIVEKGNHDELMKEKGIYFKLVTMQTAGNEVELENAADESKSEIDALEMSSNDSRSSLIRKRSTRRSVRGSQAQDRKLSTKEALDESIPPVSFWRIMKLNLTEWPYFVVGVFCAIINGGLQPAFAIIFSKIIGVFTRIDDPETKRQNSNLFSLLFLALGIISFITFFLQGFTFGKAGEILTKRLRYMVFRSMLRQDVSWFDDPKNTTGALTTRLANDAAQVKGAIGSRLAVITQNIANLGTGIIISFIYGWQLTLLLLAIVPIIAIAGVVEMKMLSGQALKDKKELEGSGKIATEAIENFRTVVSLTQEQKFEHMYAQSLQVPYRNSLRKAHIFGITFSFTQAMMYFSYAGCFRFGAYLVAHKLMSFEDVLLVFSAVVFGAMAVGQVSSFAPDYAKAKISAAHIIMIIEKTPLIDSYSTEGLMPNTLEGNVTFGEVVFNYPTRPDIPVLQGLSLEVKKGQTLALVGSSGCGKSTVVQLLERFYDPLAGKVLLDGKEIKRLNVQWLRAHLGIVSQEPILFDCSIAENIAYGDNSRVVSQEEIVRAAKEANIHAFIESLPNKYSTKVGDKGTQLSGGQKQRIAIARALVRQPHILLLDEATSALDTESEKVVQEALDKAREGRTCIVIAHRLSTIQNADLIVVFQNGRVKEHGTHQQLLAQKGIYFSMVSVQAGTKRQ
Human BCRP, sequence (Q9UNQ0 whole entry): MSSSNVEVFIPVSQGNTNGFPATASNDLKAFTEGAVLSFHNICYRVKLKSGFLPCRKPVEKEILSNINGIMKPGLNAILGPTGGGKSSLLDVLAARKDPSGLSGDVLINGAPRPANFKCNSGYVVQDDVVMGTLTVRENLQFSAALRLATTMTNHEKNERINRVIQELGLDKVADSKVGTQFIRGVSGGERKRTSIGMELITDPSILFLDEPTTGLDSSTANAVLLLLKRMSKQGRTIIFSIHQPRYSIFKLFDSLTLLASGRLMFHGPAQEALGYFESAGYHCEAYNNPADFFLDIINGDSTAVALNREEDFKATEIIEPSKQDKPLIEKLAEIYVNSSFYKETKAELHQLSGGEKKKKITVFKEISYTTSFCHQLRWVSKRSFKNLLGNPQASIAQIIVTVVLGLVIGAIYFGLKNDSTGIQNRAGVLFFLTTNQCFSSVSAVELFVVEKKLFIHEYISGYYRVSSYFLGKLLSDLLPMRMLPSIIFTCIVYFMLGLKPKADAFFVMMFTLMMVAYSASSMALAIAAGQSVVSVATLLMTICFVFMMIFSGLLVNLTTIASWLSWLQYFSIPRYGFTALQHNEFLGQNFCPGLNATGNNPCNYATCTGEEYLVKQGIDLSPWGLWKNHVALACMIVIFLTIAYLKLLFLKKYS

NC(=O)c1cccc2cn(-c3ccc([C@@H]4CCCNC4)cc3)nc12 [Niraparib, niraparib]
Kp at 1 h ([1]; male, C57, mouse, brain and plasma, oral, Brain/Plasma, concentration, 1 h, single p.o. dose: Pamiparib 10, Talazoparib 3, Olaparib 50, Niraparib 50 mg/kg): 0.06 | Kp at 2 h ([1]; male, C57, mouse, brain and plasma, oral, Brain/Plasma, concentration, 2 h, single p.o. dose: Pamiparib 10, Talazoparib 3, Olaparib 50, Niraparib 50 mg/kg): 0.08 | Kp at 4 h ([1]; male, C57, mouse, brain and plasma, oral, Brain/Plasma, concentration, 4 h, single p.o. dose: Pamiparib 10, Talazoparib 3, Olaparib 50, Niraparib 50 mg/kg): 0.14 | Kp [1, 14]: 0.09 | AUC1-4h, Brain [1, 15]: 1849 ng·h/g

O=C(c1cc(Cc2n[nH]c(=O)c3ccccc23)ccc1F)N1CCN(C(=O)C2CC2)CC1 [Olaparib, olaparib, reference compound]
objective responses ([2]; olaparib high-dose group (50 mg/kg, BID)): 100% | tumor relapse at day 89 ([2]; olaparib 25 mg/kg BID): tumor relapse was observed | AUC1-4h, Brain [1, 15]: 56 ng·h/g

C[C@]12CCCN1CC1=NNC(=O)c3cc(F)cc4[nH]c2c1c34 [Pamiparib]
inhibition of PARylation in brain tumors [3]: complete inhibition of PARylation; also recorded: completely inhibited | objective responses ([2]; day 29, lowest dose 1.6 mg/kg BID): 100% | objective responses (PR plus CR) ([2]; day 29, pamiparib oral, BID for 28 days, doses from 1.6 mg/kg): 100% | tumor relapse at day 89 ([2]; pamiparib lowest dose 1.6 mg/kg): tumor relapse was observed | IC50 [4]: 0.00024 µM | P-gp substrate assessment (P-gp): not a substrate of P-gp or BCRP | IC50 [5]: 0.00025 µM | Kp [6]: 0.158 | median survival [7]: 21 days | AUC 0-inf/Dose (PK study in dog; Dog, 2 mg/kg p.o. or 1 mg/kg i.v.): 800 ± 95 ng.h/mL per mg/kg | half-life (PK study in dog; dog, plasma): 3.6 ± 1.9 h | Vd (PK study in dog; dog, plasma, intravenous, 1 mg/kg): 2.1 ± 0.2 L/kg | bioavailability (PK study in dog; dog, plasma, oral): 73 ± 4% | AUC 0-inf/Dose (PK study in rat; [16]): 694 ± 124 ng.h/mL per mg/kg | clearance (PK study in rat; [16]): 22.7 ± 2.8 mL/min/kg | half-life (PK study in rat; rat, plasma): 5.5 ± 0.8 h | Vd (PK study in rat; rat, plasma, intravenous, 2 mg/kg): 6.9 ± 0.7 L/kg | bioavailability (PK study in rat; rat, plasma, oral): 94 ± 17% | drug concentration in the brain as share of the detected plasma level [8]: approximately 20% | IC50 [9]: 0.00017 µM | intra-tumor concentration [10]: > 0.5 µmol/kg | concentration at 4 h [11]: ~800 nM | median survival [12]: 26.5 days | AUC 0-inf/Dose (PK study in healthy mice; Mouse, 10 mg/kg p.o. or 1 mg/kg i.v.): 552 ± 194 ng.h/mL per mg/kg | half-life (PK study in healthy mice; mouse, plasma): 3.2 ± 0.5 h | Vd (PK study in healthy mice; [17]): 5.7 ± 0.5 L/kg | clearance (PK study in healthy mice; [17]): 29.9 ± 2.4 mL/min/kg | bioavailability (PK study in healthy mice; mouse, plasma, oral): 99 ± 35% | BCRP substrate assessment (Human BCRP): not a substrate of P-gp or BCRP | drug concentration in brain ([1]; maintained for 4 h post treatment): > 100 ng/g | Kp [1, 14]: 0.18 | AUC1-4h, Brain [1, 15]: 820 ng·h/g

Cn1nnc2c(C(N)=O)ncn2c1=O [TMZ, Temozolomide]
EC50 (NCI-H2227): 576 µM | median survival [13]: 24 days | EC50 (NCI-H2286): 182 µM | EC50 (DMS153): 60 µM | EC50 (U87-MG): > 300 µM | EC50 (NCI-H209): 63 µM | EC50 (SF-539): 80 µM | EC50 (SF-295): > 300 µM | EC50 (T98G): > 300 µM | EC50 (U-118MG): > 300 µM | EC50 (U251): 32 µM | EC50 (LN-229): > 300 µM | EC50 (NCI-H1048): 153 µM | EC50 (SNB-19): > 300 µM | EC50 (NCI-H69): 15 µM | EC50 (NCI-H1436): > 300 µM | median survival [12]: 75 days

Cn1ncnc1[C@H]1c2n[nH]c(=O)c3cc(F)cc(c23)N[C@@H]1c1ccc(F)cc1 [Talazoparib, talazoparib]
AUC1-4h, Brain [1, 15]: 85 ng·h/g
